Measured values from ChEMBL document CHEMBL4311996 (Bioorg Med Chem Lett, 2019).

Columns and labels:
[1] = system: Middle East respiratory syndrome-related coronavirus; assay: Antiviral activity against MERS-CoV KOR/KNIH/002_05_2015 infected in African green monkey Vero cells expressing viral spike protein by immunofluorescence assay; format: functional, organism-based; conditions: KOR/KNIH/002_05_2015, Vero
Vero = assay: (§1) Cytotoxicity against African green monkey Vero cells assessed as reduction in cell viability; format: cell-based; conditions: chlorocebus sabaeus, vero
[2] = Metabolic stability in human microsomes assessed as parent compound remaining measured after 30 mins; format: ADME, Microsome; conditions: read-out: Stability
[3] = Metabolic stability in rat microsomes assessed as parent compound remaining measured after 30 mins; format: ADME, Microsome; conditions: read-out: Stability
[4] = Metabolic stability in mouse microsomes assessed as parent compound remaining measured after 30 mins; format: ADME, Microsome; conditions: read-out: Stability
[5] = molecular target: Voltage-gated inwardly rectifying potassium channel KCNH2 (Homo sapiens, UniProt Q12809); assay: Binding affinity to human ERG
HFL1 = assay: Cytotoxicity against human HFL1 cells assessed as reduction in cell viability; format: cell-based
L929 = assay: Cytotoxicity against mouse L929 cells assessed as reduction in cell viability; format: cell-based
NIH3T3 = assay: Cytotoxicity against mouse NIH/3T3 cells assessed as reduction in cell viability; format: cell-based
CHO-K1 = assay: Cytotoxicity against CHOK1 cells assessed as reduction in cell viability; format: cell-based; conditions: Cricetulus griseus
[6] = Cmax in rat at 5 mg/kg, po; format: ADME, organism-based; parameters: dose 5 mg/kg, route oral; conditions: in vivo
Method in brief: (§2)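 Rats given single doses, 2 mg/kg intravenously or 5 mg/kg orally, with three animals per route (n = 3). Each parameter is taken from three determinations.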

[7] = Half life in rat at 2 mg/kg, iv; format: ADME, organism-based; conditions: in vivo
[8] = AUC (0 to 24 hrs) in rat at 2 mg/kg, iv; format: ADME, organism-based; parameters: time < 24 hr, dose 2 mg/kg, route intravenous; conditions: in vivo; method in brief: as §2
[9] = AUC (0 to infinity) in rat at 2 mg/kg, iv; format: ADME, organism-based; parameters: dose 2 mg/kg, route intravenous, time infinity; conditions: in vivo; method in brief: as §2
[10] = Clearance in rat at 2 mg/kg, iv; format: ADME, organism-based; conditions: in vivo; method in brief: as §2
[11] = Oral bioavailability in rat at 5 mg/kg; format: ADME, organism-based; conditions: in vivo
Method in brief: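 Rats dosed at 5 mg/kg p.o., with comparison i.v. dosing at 2 mg/kg; n = 3 per route, three determinations.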

[12] = as §1; format: cell-based; conditions: chlorocebus sabaeus, Vero cells

Sequence of Voltage-gated inwardly rectifying potassium channel KCNH2 (Q12809 whole entry): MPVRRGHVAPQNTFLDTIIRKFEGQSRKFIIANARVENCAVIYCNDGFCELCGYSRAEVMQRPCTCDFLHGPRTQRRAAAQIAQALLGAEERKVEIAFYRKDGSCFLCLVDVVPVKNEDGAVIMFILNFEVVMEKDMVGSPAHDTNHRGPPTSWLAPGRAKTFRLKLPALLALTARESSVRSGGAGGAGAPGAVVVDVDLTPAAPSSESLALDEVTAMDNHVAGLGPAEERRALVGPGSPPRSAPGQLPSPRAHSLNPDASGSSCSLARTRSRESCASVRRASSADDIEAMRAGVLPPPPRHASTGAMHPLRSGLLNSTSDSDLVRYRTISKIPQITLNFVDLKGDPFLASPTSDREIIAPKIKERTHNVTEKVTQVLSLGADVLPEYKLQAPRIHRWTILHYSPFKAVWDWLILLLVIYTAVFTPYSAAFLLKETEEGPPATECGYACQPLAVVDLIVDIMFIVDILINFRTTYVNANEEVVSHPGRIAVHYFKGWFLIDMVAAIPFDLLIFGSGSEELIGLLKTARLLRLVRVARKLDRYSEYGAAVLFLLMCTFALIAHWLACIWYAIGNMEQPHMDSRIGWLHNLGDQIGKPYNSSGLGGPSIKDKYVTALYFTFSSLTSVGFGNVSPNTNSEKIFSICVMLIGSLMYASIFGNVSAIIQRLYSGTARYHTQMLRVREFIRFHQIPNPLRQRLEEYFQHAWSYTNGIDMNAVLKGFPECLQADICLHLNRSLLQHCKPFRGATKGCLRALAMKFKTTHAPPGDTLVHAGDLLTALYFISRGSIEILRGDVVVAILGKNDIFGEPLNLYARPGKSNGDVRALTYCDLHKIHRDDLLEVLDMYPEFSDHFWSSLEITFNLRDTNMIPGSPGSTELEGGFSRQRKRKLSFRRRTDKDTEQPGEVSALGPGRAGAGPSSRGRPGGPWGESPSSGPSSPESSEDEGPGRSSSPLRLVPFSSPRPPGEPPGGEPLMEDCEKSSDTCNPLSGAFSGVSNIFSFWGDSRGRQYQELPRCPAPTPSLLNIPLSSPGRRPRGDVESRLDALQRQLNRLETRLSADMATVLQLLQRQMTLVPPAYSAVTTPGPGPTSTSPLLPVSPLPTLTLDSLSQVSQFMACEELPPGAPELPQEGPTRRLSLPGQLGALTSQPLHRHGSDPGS

| SMILES | IC50 [1] [µM] | CC50 (Vero) [µM] | also measured |
| --- | --- | --- | --- |
| CC(=O)c1c(Nc2ccc(F)cc2F)[nH]c2c(F)cc(Cl)cc2c1=O | 0.98 | > 25 |  |
| CC(C)Nc1[nH]c2c(C(F)(F)F)cc(Cl)cc2c(=O)c1C(=O)c1ccccc1 | > 25 |  |  |
| CC(=O)c1c(NC(C)C)[nH]c2c(C)cc(C)cc2c1=O | > 25 |  |  |
| CC(C)C(=O)c1c(Nc2ccc(F)c(F)c2F)[nH]c2c(F)cc(F)cc2c1=O | 0.086 | > 25 | remaining at 0.5 h [2]: 52%; remaining at 0.5 h [3]: 44%; remaining at 0.5 h [4]: 35%; IC50 [5]: 6.9 µM; IC50 (HFL1): 15.6 µM; IC50 (L929): 15.8 µM; IC50 (NIH3T3): 65.6 µM; IC50 (CHO-K1): 6.9 µM; Cmax [6]: 2320 ng/mL; half-life [7]: 4.6 h; AUC [8]: 28300 ng·h/mL; AUC(0-inf) [9]: 28900 ng·h/mL; clearance [10]: 1.17 mL/min/kg; F [11]: 56% |
| CC(C)C(=O)c1c(Nc2ccc(F)cc2F)[nH]c2c(F)cc(F)cc2c1=O | 0.79 | > 25 |  |
| CC(=O)c1c(OCc2ccc(Cl)c(Cl)c2)[nH]c2c(F)cc(F)cc2c1=O | 7.8 | > 25 |  |
| CC(=O)c1c(Nc2ccc(Cl)cc2)[nH]c2c(F)cc(F)cc2c1=O | 1.44 | > 25 |  |
| CC(C)C(=O)c1c(Nc2ccc(F)c(F)c2F)[nH]c2c(Cl)cc(Cl)c(Cl)c2c1=O | 0.1 | 6.4 |  |
| CC(=O)c1c(NCc2ccc(F)cc2F)[nH]c2c(F)cc(F)cc2c1=O | 5.9 | > 25 |  |
| CC(=O)c1c(Nc2ccc(Br)cc2)[nH]c2c(F)cc(F)cc2c1=O | 1.13 | > 25 |  |
| CC(=O)c1c(Nc2ccc(F)cc2F)[nH]c2c([N+](=O)[O-])cc(Cl)cc2c1=O | 1.16 | > 25 |  |
| CCCCNc1[nH]c2c(F)cc(F)cc2c(=O)c1C(C)=O | > 25 | > 25 |  |
| CC(=O)c1c(Nc2ccc(F)cc2F)[nH]c2c(F)cc(F)cc2c1=O | 1.06 | > 25 |  |
| CC(C)C(=O)c1c(Nc2ccc(F)cc2F)[nH]c2c(Cl)cc(Cl)c(Cl)c2c1=O | 0.129 |  | CC50 [12]: > 25 µM |
| CC(=O)c1c(Nc2ccc(F)cc2F)[nH]c2c(C(F)(F)F)cc(Cl)cc2c1=O | 0.15 | 7.3 |  |
| CC(=O)c1c(Nc2ccc(F)c(F)c2F)[nH]c2c(F)cc(F)cc2c1=O | 0.53 | > 25 |  |
| COc1cccc(Nc2[nH]c3c(F)cc(F)cc3c(=O)c2C(C)=O)c1 | > 25 | > 25 |  |
| CC(=O)c1c(NCc2ccc(F)cc2)[nH]c2c(F)cc(F)cc2c1=O | 17.6 | > 25 |  |
| COc1ccc(CNc2[nH]c3c(F)cc(F)cc3c(=O)c2C(C)=O)cc1 | > 25 | > 25 |  |
| CC(C)C(=O)c1c(Nc2ccc(F)c(F)c2F)[nH]c2c(Cl)ccc(Cl)c2c1=O | 0.166 | 10.9 |  |
| CC(=O)c1c(N2CCCCC2)[nH]c2c(F)cc(F)cc2c1=O | > 25 | > 25 |  |
| CC(=O)c1c(NC(C)C)[nH]c2c(C(F)(F)F)cc(Cl)cc2c1=O | 0.77 | > 25 |  |
| CC(=O)c1c(NC(C)C)[nH]c2c(C(C)C)cccc2c1=O | > 25 |  |  |
| CC(C)C(=O)c1c(Nc2ccc(F)cc2F)[nH]c2c(C(F)(F)F)cc(Cl)cc2c1=O | 0.13 | 7.3 |  |
| COc1ccc(Nc2[nH]c3c(F)cc(F)cc3c(=O)c2C(C)=O)cc1 | > 25 | > 25 |  |
| CC(=O)c1c(N2CCOCC2)[nH]c2c(F)cc(F)cc2c1=O | > 25 | > 25 |  |
| CC(=O)c1c(Nc2ccc(F)cc2F)[nH]c2c(Cl)cc(Cl)c(Cl)c2c1=O | 0.29 | > 25 |  |
